# INS promoter inh: TRM-6 insulin promoter activity inhibition; 0.9% of 130,000 active; TRM-6 cells (human fetal islet line), insulin promoter-eGFP reporter, imaging; reporter expression induced with tamoxifen; inhibition, % at 2 µM;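 active = inhibition above the mean plus 3 SD, with well images judged a real hit on visual review, cut at about 60% in these data, passing the limit was not always enough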
# Dynein transport: dynein cargo transport inhibition; 3617.4 mouse cells, GR-EGFP nuclear translocation imaging; test concentration mostly 20 µM; stimulated with dexamethasone, 1 µM; stronger effect = lower value; z-score, hits read low; 0.47% of 220,000 active;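 active = plate z-score of nuclear minus cytoplasmic receptor signal below a set negative limit, without overly bright fluorescence or cell loss, cut at about -3.5 in these data, passing the limit was not always enough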;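 note: z-score of nuclear minus cytoplasmic ring GR-EGFP intensity difference per well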
#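 Schedule: 48 h induction, then 1 h compound, then 30 min agonist, 37 °C. Buffer or medium: tetracycline-free induction medium containing charcoal-stripped FBS. Reagent: 1.0 µM final dexamethasone stimulus. Evaluation: nuclear versus cytoplasmic GR-EGFP signal, averaged per well. Signal: high-content fluorescence imaging after fixation.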
# Insulin prom up: MIN6 insulin promoter up-regulation; MIN6 insulin promoter-GFP reporter, high-content imaging; stronger effect = higher value; z-score at 5 µM; 0.3% of 190,000 active;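 active = z-score above 3 at 5 µM with at least 500 cells counted in the well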
# Autophagy HCS: autophagy modulation, high-content screen. MEF GFP-LC3 puncta imaging; test concentration mostly 10 µM. calls only at 10 µM (by protocol). 0.98% of 190,000 active. AID 463193;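 active = percentage of spot-positive cells more than 3 SD above its plate mean, without a fluorescence outlier flag or 80% toxicity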;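 note: spot-positive cell cutoff set from DMSO-treated cells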
# HSV replic up: increases HSV replication in cells; HSV replication augmentation in cells, fold increase; 0.005% of 220,000 active; maximum fold increase; in the data active = maximum fold increase above about 1.5; tested in PC3 cells
# Furin inhibitor: blocks human furin protease activity | P09958 | purified furin, fluorogenic substrate cleavage | inhibition, % at 20 µM or 30 µM | 0.061% of 220,000 active | AID 463115; in the data active = inhibition above about 25%
# Target sequence (P09958 108-714 limits assumed): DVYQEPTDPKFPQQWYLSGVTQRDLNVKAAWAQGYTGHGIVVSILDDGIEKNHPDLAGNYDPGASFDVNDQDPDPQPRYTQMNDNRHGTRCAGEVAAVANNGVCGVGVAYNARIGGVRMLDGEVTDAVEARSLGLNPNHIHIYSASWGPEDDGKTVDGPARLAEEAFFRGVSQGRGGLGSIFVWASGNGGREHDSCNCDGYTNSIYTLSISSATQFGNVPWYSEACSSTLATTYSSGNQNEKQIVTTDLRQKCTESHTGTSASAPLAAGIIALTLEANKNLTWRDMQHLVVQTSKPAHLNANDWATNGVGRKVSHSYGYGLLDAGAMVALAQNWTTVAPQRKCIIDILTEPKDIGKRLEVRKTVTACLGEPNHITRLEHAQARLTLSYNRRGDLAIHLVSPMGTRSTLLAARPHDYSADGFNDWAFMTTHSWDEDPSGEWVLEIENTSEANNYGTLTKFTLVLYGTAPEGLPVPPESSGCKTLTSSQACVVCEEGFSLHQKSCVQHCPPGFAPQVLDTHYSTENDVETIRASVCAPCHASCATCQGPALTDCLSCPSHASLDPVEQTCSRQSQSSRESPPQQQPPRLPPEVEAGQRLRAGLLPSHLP
# Active calls of the source: *; i = inactive; u = inconclusive; x = no result shown; + = active, no number. Compounds with a hit are over-represented: about 2% of the library has one in this group of screens.
SMILES,INS promoter inh,Dynein transport,Insulin prom up,Autophagy HCS,HSV replic up,Furin inhibitor
CC(C)(C)C1C/C(=C/c2ccccn2)C(=O)/C(=C/c2ccccn2)C1 (stereo not given),i,-4.9*,u,i,i,0
Cn1c(=O)c2c(ncn2CC(=O)Nc2nccs2)n(C)c1=O,x,1.9,0.53,x,i,-4
Cc1cc(C)c(-c2c(O)c3cnn(-c4ccccc4)c3[nH]c2=O)c(C)c1,67*,-0.76,0.47,i,i,-21
CCN(CC(=O)NC1CCS(=O)(=O)C1)c1ccc(S(C)(=O)=O)cc1[N+](=O)[O-] (stereo not given),-17,-0.89,1.2,+,i,-6
CNC(=O)c1cc(C)c(-c2ccccc2)s1,89*,-1.6,-0.12,i,i,-15
COc1ccc(C(=O)c2sc3nc(-c4ccccc4)ccc3c2N)cc1,-207,-0.82,u,+,u,9
O=C(Nc1ccc(OCc2ccccc2)cc1)c1ccccc1,-55,0.069,-0.01,i,i,-14
CC(c1ccccc1)N1CCc2[nH]c(=S)[nH]c(=O)c2C1 (stereo not given),91*,1.8,-1.4,i,i,-6
CCCCOc1ccc(Br)cc1/C(C)=N/NC1=NCCN1,-356,-0.32,x,+,i,-13
COc1ccccc1NC(=O)Nc1ccc(CC#N)cc1,x,1.6,-0.21,x,i,-6
Cc1noc(C)c1CSc1nnc(C)c(=O)[nH]1,78*,0.13,0.25,i,i,-9
COc1ccc(-c2c[n+]3c4n2CCCCC4=C(c2ccc(Br)cc2)C3)cc1,x,-1.1,-2.2,i,x,-121
Cc1ccc(NC(=O)CN(C)CC(=O)Nc2ccccc2Oc2ccccc2)cc1,x,0.88,-0.36,+,i,-6
CC(C)(C)c1ccc(C(=O)Nc2ccc(Cl)cc2)cc1,x,2.1,x,i,i,-9
COc1ccc(N=C2S/C(=C\c3ccc(OCC(=O)O)cc3)C(=O)N2CCc2c[nH]c3ccccc23)cc1,x,1.2,1.3,i,i,-7
CCN1CCN(CCNC(=O)c2ccc(/C=C3\Sc4ccccc4N(Cc4ccccc4F)C3=O)cc2)CC1,-45,0.22,-0.91,+,i,-19
Cc1cc(/C=C2\SC(=S)NC2=O)c(C)n1C1CC1,-11,0.29,3*,i,x,-21
CCOC(=O)c1sc(NC(=O)c2cccs2)cc1C,x,-1.3,0.91,i,i,-22
CN(C)CCCN(C(=O)CCc1ccccc1)c1nc2c(F)cccc2s1,-76,1.2,-0.17,i,i,-8
Cc1ccc2c(C)nc(/N=C(\N)NC(=O)N3c4ccccc4Sc4ccccc43)nc2c1,80*,0.019,-0.9,i,i,-29
CCSc1nc2ccccc2n1C(=O)c1ccc(S(=O)(=O)N2CCCCCC2)cc1,x,0.48,1.7,i,i,-5
CSc1nn2cc(CCN3CCOCC3)c(-c3ccc(F)cc3)nc2c1C#N,-156,2.9,0.12,+,i,-1
Cc1ccc(NC(=S)N(CCCN2CCCC2)Cc2cccn2Cc2ccc(Cl)cc2)cc1Cl,-146,0.62,-0.26,+,x,-19
O=C(O)CSc1ncn[nH]1,77*,-0.18,-0.86,i,i,-8
O=S(CC1CC1(Cl)Cl)CC1CC1(Cl)Cl (stereo not given),7,1.4,0.11,+,i,-12
SMILES,INS promoter inh,Dynein transport,Insulin prom up,Autophagy HCS,HSV replic up,Furin inhibitor
CCNS(=O)(=O)c1ccc(CCC(=O)NCc2ccc(C)cc2)cc1,x,-0.31,-0.28,+,i,-18
CC(OC(=O)c1c2c(nc3ccccc13)/C(=C\c1ccc3c(c1)OCO3)CCC2)C(=O)Nc1ccc(S(N)(=O)=O)cc1 (stereo not given),-16,0.15,x,i,u,-4
CC1C(=O)Nc2ccccc2N1C(=O)c1ccccc1 (stereo not given),13,-1.1,0.94,i,i,-23
Fc1ccc(-c2nnsc2Sc2ccccn2)cc1,x,2.2,-0.3,i,i,-23
O=C(/C=C/c1ccc(F)cc1)NCCc1ccc2c(c1)OCCO2,x,-0.4,-0.48,i,i,-18
Cc1ccc2c(n1)CC(C)(C)CC2=O,x,-0.19,-0.38,i,i,-14
Cc1cccc(C)c1NC(=O)COC(=O)COc1ccc2c(C)cc(=O)oc2c1,60*,-0.52,0.2,i,i,-32
COc1ccc(/C=C/C(=O)NCC(=O)N/N=C(/CCC(=O)O)c2ccccc2)cc1,x,-0.12,0.01,x,i,-13
COC(=O)/C=c1/s/c(=C(/C#N)C(=O)NCc2ccccc2)n(-c2ccccc2)c1=O,41,-1.3,0.07,i,i,-18
Oc1ccc(Cl)cc1C1=Nc2ccccc2N=C(c2ccco2)C1,-311,-0.9,4.3*,+,i,-14
Clc1ccc(-n2nnnc2-c2ccccc2)cc1,x,1.3,x,i,i,-15
COc1cc(C(=O)NCCN2CCCC2)cc(OC)c1OC,33,-0.063,0.71,+,i,-26
Cc1ccc(NCC(=O)Nc2c(C)n(C)n(-c3ccccc3)c2=O)cc1S(=O)(=O)N(C)C,x,-0.7,0.47,x,i,-13
CCOc1ccccc1NC(=O)C(NCC1(N2CCCCC2)CCCCC1)c1ccccc1 (stereo not given),-129,0.17,-1.2,+,x,-21
O=C(Nc1cccc(Cl)c1)/C(=C\c1cccnc1)NC(=O)c1ccco1,67*,0.00087,0.02,i,i,-16
Nc1c(C(=O)NCc2ccccc2)c2nc3ccccc3nc2n1CCCN1CCOCC1,-43,-0.53,-1.6,+,i,-19
Cn1cc(Cl)c(C(=O)NC(=S)Nc2sc3c(c2C#N)CCCCC3)n1,-35,-0.061,0.79,+,i,-5
COC(=O)Cc1[nH]n(-c2nc3ccccc3s2)c(=O)c1C(C)=O,18,-0.82,0.82,i,i,-17
O=C(CN1C(=O)C2CCCCC2C1=O)OCC(=O)c1ccc(Cl)s1 (stereo not given),36,-1.6,-0.21,i,i,-25
O=C(Nc1ccc(S(=O)(=O)NC2=NCCCCC2)cc1)c1ccccc1Cl,x,0.63,0.09,x,i,-13
N#Cc1c2n(c3c(N)ncnc13)CCCCC2,x,0.44,-0.23,x,i,-10
CS(=O)(=O)N(CC(=O)N1CCCC1)c1ccc(OCc2ccccc2)cc1,75*,0.16,1.7,i,i,-13
CC(C)CCNC(=O)NC(=O)COC(=O)C1=COCCO1,78*,-0.058,x,i,i,-22
CCOC(=O)c1sc2nc(C)nc(NCCc3ccccn3)c2c1C,94*,-0.93,-0.6,i,i,-11
COc1ccc(C(=O)/C=C/c2ccc(OC(=O)c3cc(OC)c(OC)c(OC)c3)cc2)cc1,-8,-0.43,1.1,i,i,-1
O=C(Nc1ccc2c(c1)OCCO2)c1c(F)cccc1F,-114,0.26,-0.1,i,i,-26
COc1cc(/C=C2\C(C)=C(C#N)c3nc(N)c(C#N)c(C)c32)ccc1OCC(=O)O,x,-0.83,-0.76,x,u,-15
COc1ccc(Cl)cc1NC(=S)NNC(=O)c1cccnc1,-53,0.99,-0.18,+,i,-16

# Screening data as filed in PubChem.
